The test system of data set [1] is Hepatitis C virus. Kind of data set: Antiviral activity against HCV1b infected in human Ava5/Huh7 cells by replicon-cell assay. The data set is classed as functional, organism-based, Hepacivirus hominis. The conditions noted are these: genotype 1b. On the technique in general: Replicon systems follow genome replication, usually without infectious particles.
Data set [2] has as its system Hepacivirus hominis. Kind of data set: Inhibition of HCV NS3/4A helicase assessed as blockade of ssRNA formation form dsRNA at 100 uM by PAGE.
A short description of data set [3]: Inhibition of HCV NS3/4A helicase by FRET assay. Also on record: species or system Hepacivirus hominis. Put shortly: (§1)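 His-tagged NS3/4A (0.9 µg) preincubated with compound on ice for 15 min. Fluorescence (ex 485/em 518 nm) followed continuously and end-point minus start normalized to DMSO. Screened at 100 µM final.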
Data set [4] is described as follows: Ratio of CC50 for human HuH7 cells to EC50 for HCV1b. More on the design: species or system Huh-7.
Data set [5] deals with Hepacivirus hominis. The data set is described as follows: Inhibition of HCV NS3/4A helicase assessed as blockade of dsRNA binding to enzyme by gel mobility shift assay. Put shortly:
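Gel mobility shift. NS3/4A (0.45 µg) preincubated with 100 µM compound in helicase buffer without ATP for 5 min at 37 °C. Then 0.66 pmol isotope-labeled partial dsRNA added for 15 min more. Complexes resolved on 4% polyacrylamide containing 5% glycerol and visualized by autoradiography.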

Data set [6] can be described thus: Inhibition of ATPase activity of HCV NS3/4A helicase by autoradiography. More on the design: species or system Hepacivirus hominis. The method in brief:
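ATP hydrolysis measured in 20 mM HEPES-KOH pH 7.0, 1.5 mM MgCl2, 2 mM DTT and 0.1 µg/mL poly-U, with [α-32P]ATP spanning 0.067-20 µM ATP. Reaction started by adding His-tagged NS3/4A (0.45 µg) and stopped with EDTA after 5 min. Products separated by PEI-cellulose TLC in 0.375 M K2PO4 pH 3.5 and quantified by autoradiography.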

Data set [7] in a line: Cytotoxicity against human HuH7 cells. In kind it is cell-based, Huh-7.
A short description of data set [8]: Cytotoxicity against human Ava5/Huh7 cells assessed as reduction in cell growth at 5 uM after 5 days in presence of polypeptide synthesis blocker G418. In kind it is cell-based. Also on record: scale not given: the % may be the effect or the level left. As to conditions: ava5/huh7, 120 h.
Data set [9] concerns Hepatitis C virus. The data set is described as follows: Antiviral activity against HCV1b infected in human Ava5/Huh7 cells assessed as decrease in viral RNA level at 5 to 10 uM after 2 days by RT-PCR relative to control. In kind it is functional, Hepacivirus hominis, genotype 1b. More on the design: scale not given: the % may be the effect or the level left. Put shortly: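 Ava.5/Huh-7 replicon cells (genotype 1b) seeded and grown 24 h in G-418-free DMEM, then exposed to 5, 10 or 20 µM compound for 24 or 48 h. Total RNA extracted and 1 µg reverse-transcribed with random decamers. SYBR Green real-time PCR run 40 cycles. HCV signal normalized to GAPDH and expressed relative to untreated replicon cells set at 1.0. Triplicate, averaged.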

Data set [10] in a line: Cytotoxicity against human Ava5/Huh7 cells assessed as reduction in cell growth at 5 uM after 5 days in absence of polypeptide synthesis blocker G418. The data set is classed as cell-based. Also on record: scale not given: the % may be the effect or the level left. As to conditions: ava5/huh7, 120 h.
In data set [11] the test system is Hepacivirus hominis. Kind of data set: Inhibition of HCV NS3/4A helicase at 100 uM by FRET assay. The method in brief: as §1

Activity calls are given as the source filed them. The calls are words filed in the database; no cut-off is given here.

For `Cc1cc([C@@](O)(c2ccc(Nc3ccccc3)cc2)c2ccc(Nc3ccc(S(=O)(=O)[O-])cc3)cc2)ccc1N.[Na+]`, the EC50 (commonly the midpoint of the concentration-response curve) in the data set with Hepatitis C virus [1] is 0.69 µM. Further, the outcome in the data set with Hepacivirus hominis [2] was inactive. Besides, the IC50 (as a rule, the point on the concentration scale where inhibition reaches its midpoint) in data set [3] was 12.6 µM; in data set [6], more than 100 µM. In addition, the “Ratio CC50/EC50” value in [4] came out at 1.39. The Activity result with Hepacivirus hominis [5] was “Dose-dependent effect”. The CC50 (commonly the concentration giving 50% cytotoxicity) in data set [7] turned out to be 0.96 µM.
Molecule `CC(C)(c1ccc(C(C)(c2ccc(O)c(Br)c2)c2ccc(O)c(Br)c2)cc1)c1ccc(O)c(Br)c1` had an EC50 in the data set with Hepatitis C virus [1] of 2.72 µM. Also, the Activity in data set [8] was 50%; with Hepatitis C virus [9], 40%; in data set [10] it was 20%. Also, the IC50 in [3] came to 10.1 µM. In data set [4], the “Ratio CC50/EC50” value is listed as 3.86. In data set [7], this molecule came in with a CC50 of 10.5 µM.
Regarding `CC(c1ccccc1)(c1ccc(Oc2ccc([N+](=O)[O-])cc2)cc1)c1ccc(Oc2ccc([N+](=O)[O-])cc2)cc1`, in the data set on Hepacivirus hominis [11], the inhibition (usually how much of the control response was suppressed) worked out at 0%.
For `CC(c1ccc(O)cc1)(c1ccc(O)cc1)c1ccc(O)cc1`, the inhibition with Hepacivirus hominis [11] was 39%.
`CC(C)(c1ccc(O)cc1)c1ccc(C(C)(C)c2ccc(O)cc2)cc1` yielded an IC50 in data set [3] of 60.7 µM.
As for `COc1ccc(C(C)(C)c2ccc(C(C)(c3ccc(OC)cc3)c3ccc(OC)cc3)cc2)cc1`, the inhibition in the data set on Hepacivirus hominis [11] came to 15%.
In the data set with Hepacivirus hominis [11], `CC(c1ccccc1)(c1ccc(O)cc1)c1ccc(O)cc1` yielded an inhibition of 43%.
On to `CC(C)(c1ccc(O)cc1)c1ccc(C(C)(c2ccc(O)cc2)c2ccc(O)cc2)cc1`, for which the EC50 with Hepatitis C virus [1] came out at 8.37 µM. For the same molecule, the outcome in the data set on Hepacivirus hominis [2] was Active. The IC50 in data set [3] stood at 13.9 µM; in data set [6], 25.9 µM. In addition, the “Ratio CC50/EC50” value in [4] worked out at 1.51. Besides, in the data set with Hepacivirus hominis [5], the Activity result was “Dose-dependent effect”. Besides, the midpoint of cytotoxicity in [7], the CC50, lay at 12.7 µM.
Molecule `O=C(O)c1cc(Nc2ccc(C(Cl)(c3ccccc3)c3ccc(Nc4ccc(Cl)c(C(=O)O)c4)cc3)cc2)ccc1Cl` displayed an EC50 in the data set with Hepatitis C virus [1] of more than 50 µM. Further, the outcome with Hepacivirus hominis [2] was Active. Moreover, the IC50 is 29.7 µM in [3] and 25.1 µM in [6]. The Activity entry in the data set on Hepacivirus hominis [5] is “Dose-dependent effect”. In addition, the CC50 in data set [7] was more than 50 µM.
`COc1ccc(-c2cc(-c3ccc(N(C)C)cc3)nc(NS(=O)(=O)c3ccc(N)cc3)n2)cc1` showed an inhibition in the data set with Hepacivirus hominis [11] of 46%.
Consider `Nc1ccc(C(c2ccc(N)cc2)c2ccc(N)cc2)cc1`, for which, in the data set on Hepacivirus hominis [11], the inhibition worked out at 30%.
`O=S(=O)(O)c1ccc(N=C2C=CC(=C(c3ccc(Nc4cccc(S(=O)(=O)O)c4)cc3)c3ccc(Nc4cccc(S(=O)(=O)O)c4)cc3)C=C2)cc1` returned an EC50 in the data set on Hepatitis C virus [1] of more than 50 µM. Besides, the result in the data set on Hepacivirus hominis [2] was Active. Further, the IC50 in [3] was determined as 40 µM; in data set [6], 23.8 µM. The Activity entry in the data set on Hepacivirus hominis [5] is “Dose-dependent effect”. The same molecule had a CC50 in data set [7] of more than 50 µM.
